Assay results published in ChEMBL document CHEMBL4382192, “Discovery of a potent dual ALK and EGFR T790M inhibitor” (Eur J Med Chem, 2017).

Key:
[1] = AUClast in mouse at 10 mg/kg, po; type: ADME, organism-based; parameters: dose 10 mg/kg, time 0 - last, route oral; conditions: in vivo
[2] = tested on: ALK tyrosine kinase receptor (Homo sapiens), Q9UM73 [L1196M]; assay: Binding affinity to wild-type human partial length ALK L1196M mutant (I1088 to E1409 residues) expressed in mammalian expression system assessed as residual binding level at 1 uM by Kinomescan method relative to control
[3] = biological target: Tyrosine-protein kinase receptor UFO (Homo sapiens) (UniProt P30530); assay: Binding affinity to wild-type human partial length AXL (R497 to Y821 residues) expressed in bacterial expression system assessed as residual binding level at 1 uM by Kinomescan method relative to control
Chain of Tyrosine-protein kinase receptor UFO (Homo sapiens) (P30530 whole entry, the tested form may be a part): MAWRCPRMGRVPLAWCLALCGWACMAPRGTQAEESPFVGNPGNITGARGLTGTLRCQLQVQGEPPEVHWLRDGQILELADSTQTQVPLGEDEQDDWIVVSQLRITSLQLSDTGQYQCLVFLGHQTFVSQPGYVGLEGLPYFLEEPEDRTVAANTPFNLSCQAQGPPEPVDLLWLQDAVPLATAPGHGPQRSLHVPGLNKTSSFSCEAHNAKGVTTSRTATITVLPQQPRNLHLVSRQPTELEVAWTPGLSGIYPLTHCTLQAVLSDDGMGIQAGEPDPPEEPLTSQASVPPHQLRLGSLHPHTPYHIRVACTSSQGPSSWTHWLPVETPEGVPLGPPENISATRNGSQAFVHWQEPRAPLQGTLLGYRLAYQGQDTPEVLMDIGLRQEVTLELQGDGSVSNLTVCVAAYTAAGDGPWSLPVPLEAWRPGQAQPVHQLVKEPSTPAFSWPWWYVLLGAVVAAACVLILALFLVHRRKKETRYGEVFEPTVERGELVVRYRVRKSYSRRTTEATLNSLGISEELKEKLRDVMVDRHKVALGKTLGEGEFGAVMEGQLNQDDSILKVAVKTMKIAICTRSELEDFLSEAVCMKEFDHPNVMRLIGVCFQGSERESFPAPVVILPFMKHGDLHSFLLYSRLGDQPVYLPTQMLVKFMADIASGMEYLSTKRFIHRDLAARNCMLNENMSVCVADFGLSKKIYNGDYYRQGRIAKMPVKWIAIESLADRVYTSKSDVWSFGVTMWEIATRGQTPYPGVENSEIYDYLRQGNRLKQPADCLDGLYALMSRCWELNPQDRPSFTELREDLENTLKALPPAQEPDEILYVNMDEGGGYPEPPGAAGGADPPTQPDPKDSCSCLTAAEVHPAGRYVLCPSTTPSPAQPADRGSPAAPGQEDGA

[4] = biological target: Calcium/calmodulin-dependent protein kinase type II subunit gamma (Homo sapiens) (UniProt Q13555); assay: Binding affinity to wild-type human partial length CAMK2G (R9 to A303 residues) expressed in bacterial expression system assessed as residual binding level at 1 uM by Kinomescan method relative to control
Chain of Calcium/calmodulin-dependent protein kinase type II subunit gamma (Homo sapiens) (Q13555 whole entry, the tested form may be a part): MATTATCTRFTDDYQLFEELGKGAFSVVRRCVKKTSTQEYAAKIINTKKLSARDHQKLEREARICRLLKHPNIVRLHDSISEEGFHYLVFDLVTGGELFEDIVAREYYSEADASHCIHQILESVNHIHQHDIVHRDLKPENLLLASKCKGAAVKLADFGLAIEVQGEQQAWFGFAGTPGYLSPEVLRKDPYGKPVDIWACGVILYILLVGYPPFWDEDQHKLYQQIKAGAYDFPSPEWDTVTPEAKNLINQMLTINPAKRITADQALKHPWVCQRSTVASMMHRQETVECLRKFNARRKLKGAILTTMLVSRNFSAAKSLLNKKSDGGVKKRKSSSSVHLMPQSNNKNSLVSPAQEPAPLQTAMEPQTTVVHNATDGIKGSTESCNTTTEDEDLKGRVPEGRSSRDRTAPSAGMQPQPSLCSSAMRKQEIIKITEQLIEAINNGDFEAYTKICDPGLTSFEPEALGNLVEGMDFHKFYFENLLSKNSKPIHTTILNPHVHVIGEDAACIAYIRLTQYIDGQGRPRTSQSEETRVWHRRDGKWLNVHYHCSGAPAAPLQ

[5] = biological target: Cyclin-dependent kinase 19 (Homo sapiens) (UniProt Q9BWU1); assay: Binding affinity to wild-type human partial length CDK11 (M1 to N360 residues) expressed in bacterial expression system assessed as residual binding level at 1 uM by Kinomescan method relative to control
Chain of Cyclin-dependent kinase 19 (Homo sapiens) (Q9BWU1 whole entry, the tested form may be a part): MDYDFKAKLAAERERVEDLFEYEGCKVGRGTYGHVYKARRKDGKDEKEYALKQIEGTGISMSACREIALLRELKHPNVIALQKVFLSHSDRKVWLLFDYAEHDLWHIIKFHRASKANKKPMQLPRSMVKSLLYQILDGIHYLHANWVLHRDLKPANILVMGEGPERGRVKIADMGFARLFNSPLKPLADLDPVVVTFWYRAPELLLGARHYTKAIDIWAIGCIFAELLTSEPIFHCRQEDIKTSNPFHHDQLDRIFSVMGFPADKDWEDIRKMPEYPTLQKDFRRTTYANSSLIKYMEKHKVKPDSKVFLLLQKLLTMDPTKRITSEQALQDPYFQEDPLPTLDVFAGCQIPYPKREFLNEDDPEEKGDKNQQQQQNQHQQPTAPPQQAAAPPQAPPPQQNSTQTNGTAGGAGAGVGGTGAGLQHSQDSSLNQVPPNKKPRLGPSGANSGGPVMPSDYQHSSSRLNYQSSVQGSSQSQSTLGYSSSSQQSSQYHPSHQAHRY

[6] = biological target: Cyclin-dependent kinase 3 (Homo sapiens) (UniProt Q00526); assay: Binding affinity to wild-type human full length CDK3 (M1 to H305 residues) expressed in bacterial expression system assessed as residual binding level at 1 uM by Kinomescan method relative to control
[7] = biological target: Cyclin-dependent kinase-like 2 (Homo sapiens) (UniProt Q92772); assay: Binding affinity to wild-type human partial length CDKL2 (M1 to D327 residues) expressed in bacterial expression system assessed as residual binding level at 1 uM by Kinomescan method relative to control
[8] = biological target: Casein kinase I isoform delta (Homo sapiens) (UniProt P48730); assay: Binding affinity to wild-type human full length CSNK1D (M1 to K409 residues) expressed in bacterial expression system assessed as residual binding level at 1 uM by Kinomescan method relative to control
[9] = biological target: Megakaryocyte-associated tyrosine-protein kinase (Homo sapiens) (UniProt P42679); assay: Binding affinity to wild-type human full length CTK (M43 to P508 residues) expressed in mammalian expression system assessed as residual binding level at 1 uM by Kinomescan method relative to control
[10] = biological target: Ephrin type-A receptor 2 (Homo sapiens) (UniProt P29317); assay: Binding affinity to wild-type human partial length EPHA2 (T593 to V891 residues) expressed in bacterial expression system assessed as residual binding level at 1 uM by Kinomescan method relative to control
[11] = biological target: Ephrin type-A receptor 6 (Homo sapiens) (UniProt Q9UF33); assay: Binding affinity to wild-type human partial length EPHA6 (Y700 to E1046 residues) expressed in bacterial expression system assessed as residual binding level at 1 uM by Kinomescan method relative to control
[12] = biological target: Inhibitor of nuclear factor kappa-B kinase subunit beta (Homo sapiens) (UniProt O14920); assay: Binding affinity to wild-type human full length IKK-beta (M1 to S756 residues) expressed in mammalian expression system assessed as residual binding level at 1 uM by Kinomescan method relative to control
Chain of Inhibitor of nuclear factor kappa-B kinase subunit beta (Homo sapiens) (O14920 whole entry, the tested form may be a part): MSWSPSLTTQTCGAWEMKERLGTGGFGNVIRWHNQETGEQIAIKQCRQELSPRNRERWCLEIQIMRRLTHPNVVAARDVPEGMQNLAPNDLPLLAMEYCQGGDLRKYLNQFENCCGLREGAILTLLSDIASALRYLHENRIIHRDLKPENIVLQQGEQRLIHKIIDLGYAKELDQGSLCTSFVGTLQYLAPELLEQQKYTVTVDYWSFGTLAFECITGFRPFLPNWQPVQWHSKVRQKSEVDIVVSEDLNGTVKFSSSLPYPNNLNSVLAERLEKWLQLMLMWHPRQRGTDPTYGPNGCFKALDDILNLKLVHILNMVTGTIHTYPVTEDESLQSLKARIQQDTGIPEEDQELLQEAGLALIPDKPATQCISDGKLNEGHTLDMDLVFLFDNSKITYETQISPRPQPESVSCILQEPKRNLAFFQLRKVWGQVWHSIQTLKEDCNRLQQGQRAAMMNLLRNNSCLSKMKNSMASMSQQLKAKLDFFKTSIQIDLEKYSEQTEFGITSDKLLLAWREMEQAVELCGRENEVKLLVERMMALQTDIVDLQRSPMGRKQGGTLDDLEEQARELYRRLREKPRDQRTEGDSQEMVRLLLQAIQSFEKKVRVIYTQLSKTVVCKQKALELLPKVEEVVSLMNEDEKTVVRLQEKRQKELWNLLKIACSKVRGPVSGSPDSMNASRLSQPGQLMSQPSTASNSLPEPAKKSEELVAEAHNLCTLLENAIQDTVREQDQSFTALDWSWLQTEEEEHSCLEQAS
In short: (§1)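 Single-point kinome-wide KINOMEscan binding panel, test compound at 1 μM, run by the provider's standard protocol.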

[13] = biological target: Mast/stem cell growth factor receptor Kit (Homo sapiens) (UniProt P10721); assay: Binding affinity to wild-type human partial length KIT (I571 to D952 residues) expressed in bacterial expression system assessed as residual binding level at 1 uM by Kinomescan method relative to control
Chain of Mast/stem cell growth factor receptor Kit (Homo sapiens) (P10721 whole entry, the tested form may be a part): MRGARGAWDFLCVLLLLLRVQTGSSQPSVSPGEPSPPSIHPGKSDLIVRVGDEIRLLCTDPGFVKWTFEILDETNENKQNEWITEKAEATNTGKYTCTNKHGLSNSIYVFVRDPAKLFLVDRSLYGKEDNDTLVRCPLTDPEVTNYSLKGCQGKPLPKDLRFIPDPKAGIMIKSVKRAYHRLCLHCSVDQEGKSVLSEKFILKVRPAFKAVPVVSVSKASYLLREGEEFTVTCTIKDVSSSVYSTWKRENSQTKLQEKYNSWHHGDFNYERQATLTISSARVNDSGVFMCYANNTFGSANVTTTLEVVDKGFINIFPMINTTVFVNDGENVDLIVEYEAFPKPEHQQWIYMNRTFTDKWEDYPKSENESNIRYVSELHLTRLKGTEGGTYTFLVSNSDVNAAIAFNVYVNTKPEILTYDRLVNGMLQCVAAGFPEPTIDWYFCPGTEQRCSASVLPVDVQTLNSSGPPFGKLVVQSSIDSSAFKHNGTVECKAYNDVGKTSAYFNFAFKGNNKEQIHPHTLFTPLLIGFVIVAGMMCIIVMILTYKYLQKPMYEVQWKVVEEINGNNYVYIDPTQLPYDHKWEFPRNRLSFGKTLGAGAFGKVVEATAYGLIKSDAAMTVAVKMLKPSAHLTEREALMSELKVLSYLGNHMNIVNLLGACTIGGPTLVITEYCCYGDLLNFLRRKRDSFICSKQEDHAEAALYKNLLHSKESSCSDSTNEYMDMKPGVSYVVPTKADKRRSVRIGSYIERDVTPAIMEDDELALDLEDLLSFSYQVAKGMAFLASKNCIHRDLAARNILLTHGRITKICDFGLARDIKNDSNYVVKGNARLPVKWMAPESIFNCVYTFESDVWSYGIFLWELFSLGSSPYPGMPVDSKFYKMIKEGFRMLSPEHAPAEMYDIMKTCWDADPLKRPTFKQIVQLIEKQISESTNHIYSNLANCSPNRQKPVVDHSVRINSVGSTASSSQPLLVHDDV

[14] = tested on: Mast/stem cell growth factor receptor Kit (Homo sapiens), P10721 [V559D,T670I]; assay: Binding affinity to human partial length KIT V559D/T670I double mutant (Y545 to D952 residues) expressed in bacterial expression system assessed as residual binding level at 1 uM by Kinomescan method relative to control
In short: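 Kinome-wide selectivity panel run by the KINOMEscan method, with the test compound at a single concentration of 1 μM. Wild-type and mutant kinases were profiled in the same screen.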

[15] = biological target: Dual specificity mitogen-activated protein kinase kinase 1 (Homo sapiens) (UniProt Q02750); assay: Binding affinity to wild-type human full length MEK1 (M1 to V393 residues) expressed in mammalian expression system assessed as residual binding level at 1 uM by Kinomescan method relative to control; in short: as §1
[16] = biological target: Dual specificity mitogen-activated protein kinase kinase 6 (Homo sapiens) (UniProt P52564); assay: Binding affinity to wild-type human partial length MEK6 (K36 to D334 residues) expressed in bacterial expression system assessed as residual binding level at 1 uM by Kinomescan method relative to control
[17] = biological target: Serine/threonine-protein kinase mTOR (Homo sapiens) (UniProt P42345); assay: Binding affinity to wild-type human partial length MTOR (L1382 to W2549 residues) expressed in mammalian expression system assessed as residual binding level at 1 uM by Kinomescan method relative to control
[18] = biological target: Serine/threonine-protein kinase 38 (Homo sapiens) (UniProt Q15208); assay: Binding affinity to wild-type human partial length NDR1 (N33 to E449 residues) expressed in mammalian expression system assessed as residual binding level at 1 uM by Kinomescan method relative to control
[19] = biological target: Serine/threonine-protein kinase Nek11 (Homo sapiens) (UniProt Q8NG66); assay: Binding affinity to wild-type human partial length NEK11 (M1 to E313 residues) expressed in mammalian expression system assessed as residual binding level at 1 uM by Kinomescan method relative to control
Chain of Serine/threonine-protein kinase Nek11 (Homo sapiens) (Q8NG66 whole entry, the tested form may be a part): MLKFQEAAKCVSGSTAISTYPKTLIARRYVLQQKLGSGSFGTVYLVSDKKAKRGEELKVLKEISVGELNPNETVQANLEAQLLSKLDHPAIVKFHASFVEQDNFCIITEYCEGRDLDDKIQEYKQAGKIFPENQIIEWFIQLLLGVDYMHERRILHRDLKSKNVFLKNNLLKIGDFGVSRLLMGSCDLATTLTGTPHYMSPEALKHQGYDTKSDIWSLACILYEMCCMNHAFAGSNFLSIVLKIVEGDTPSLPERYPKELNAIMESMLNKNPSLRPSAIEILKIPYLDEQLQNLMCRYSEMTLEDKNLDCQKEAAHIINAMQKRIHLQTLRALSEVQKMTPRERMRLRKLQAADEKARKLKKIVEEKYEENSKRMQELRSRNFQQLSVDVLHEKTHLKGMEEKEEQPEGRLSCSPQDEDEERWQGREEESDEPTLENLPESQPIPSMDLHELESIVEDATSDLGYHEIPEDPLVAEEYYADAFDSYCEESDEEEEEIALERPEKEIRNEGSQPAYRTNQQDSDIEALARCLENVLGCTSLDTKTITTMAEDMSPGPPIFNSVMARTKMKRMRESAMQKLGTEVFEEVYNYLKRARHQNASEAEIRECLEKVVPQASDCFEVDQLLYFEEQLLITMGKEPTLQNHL

[20] = biological target: Platelet-derived growth factor receptor beta (Homo sapiens) (UniProt P09619); assay: Binding affinity to wild-type human partial length PDGFRB (V582 to Y1009 residues) expressed in bacterial expression system assessed as residual binding level at 1 uM by Kinomescan method relative to control
[21] = biological target: Serine/threonine-protein kinase PLK1 (Homo sapiens) (UniProt P53350); assay: Binding affinity to wild-type human partial length PLK1 (A33 to F325 residues) expressed in mammalian expression system assessed as residual binding level at 1 uM by Kinomescan method relative to control
Chain of Serine/threonine-protein kinase PLK1 (Homo sapiens) (P53350 whole entry, the tested form may be a part): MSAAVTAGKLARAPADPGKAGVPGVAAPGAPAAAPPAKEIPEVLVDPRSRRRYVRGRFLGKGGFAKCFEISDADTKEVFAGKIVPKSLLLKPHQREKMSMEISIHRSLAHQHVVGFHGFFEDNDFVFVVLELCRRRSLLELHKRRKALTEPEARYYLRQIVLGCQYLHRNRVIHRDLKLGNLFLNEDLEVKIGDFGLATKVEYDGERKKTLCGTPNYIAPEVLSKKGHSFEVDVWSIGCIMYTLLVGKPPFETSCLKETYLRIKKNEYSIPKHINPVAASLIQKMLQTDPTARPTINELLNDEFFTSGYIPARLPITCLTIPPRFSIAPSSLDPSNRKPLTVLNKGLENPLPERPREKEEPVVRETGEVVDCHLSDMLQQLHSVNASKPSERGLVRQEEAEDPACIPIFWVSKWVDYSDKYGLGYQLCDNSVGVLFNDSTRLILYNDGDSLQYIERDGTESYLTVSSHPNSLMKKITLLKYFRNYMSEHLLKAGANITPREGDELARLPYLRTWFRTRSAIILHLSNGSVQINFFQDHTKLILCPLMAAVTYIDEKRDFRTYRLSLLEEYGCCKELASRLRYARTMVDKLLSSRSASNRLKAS

[22] = biological target: Protein kinase C epsilon type (Homo sapiens) (UniProt Q02156); assay: Binding affinity to wild-type human partial length PRKCE (A378 to P737 residues) expressed in mammalian expression system assessed as residual binding level at 1 uM by Kinomescan method relative to control
[23] = biological target: Ribosomal protein S6 kinase alpha-6 (Homo sapiens) (UniProt Q9UK32); assay: Binding affinity to wild-type human partial length N-terminal RSK4 kinase domain 1 (M1 to E397 residues) expressed in mammalian expression system assessed as residual binding level at 1 uM by Kinomescan method relative to control
[24] = biological target: Serine/threonine-protein kinase TAO2 (Homo sapiens) (UniProt Q9UL54); assay: Binding affinity to wild-type human partial length TAOK2 (M1 to A320 residues) expressed in mammalian expression system assessed as residual binding level at 1 uM by Kinomescan method relative to control

## C=CC(=O)Nc1cc(Nc2ncc(Cl)c(Nc3ccccc3S(=O)(=O)C(C)C)n2)c(OC)cc1N(C)CCN(C)C
[1]
  AUC(0-t): 1550 ng·h/mL
[2]
  Activity: 0%
[3]
  Activity: 10%
[4]
  Activity: 26%
[5]
  Activity: 86%
[6]
  Activity: 94%
[7]
  Activity: 93%
[8]
  Activity: 82%
[9]
  Activity: 98%
[10]
  Activity: 75%
[11]
  Activity: 49%
[12]
  Activity: 96%
[13]
  Activity: 39%
[14]
  Activity: 60%
[15]
  Activity: 72%
[16]
  Activity: 66%
[17]
  Activity: 100%
[18]
  Activity: 56%
[19]
  Activity: 100%
[20]
  Activity: 43%
[21]
  Activity: 83%
[22]
  Activity: 99%
[23]
  Activity: 15%
[24]
  Activity: 52%
